# Results as given in ChEMBL document CHEMBL1125009, “Variation in the aromatic ring of cromakalim: antihypertensive activity of pyranopyridines and 6-alkyl-2H-1-benzopyrans” (1990).
# Legend:
# Type in all cases: functional, Artery
# [1] = test system: Rattus norvegicus; experiment: The maximum fall in systolic blood pressure was determined at a dose of 10 mg/kg after oral administration in rats
# Procedure, shortened: (§1)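 Conscious spontaneously hypertensive rats (Japanese Okamoto strain, 14–24 weeks old), used only if systolic pressure was >180 mmHg, six per dose level. Dosed by oral needle into the esophagus as a solution or suspension in 1% w/v methylcellulose. Systolic pressure was read by tail-cuff, each reading the mean of at least six recordings, before dosing and at intervals from 1 to 6 h. The maximum fall was taken.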
# [2] = test system: Rattus norvegicus; experiment: The maximum fall in systolic blood pressure was determined at a dose of 0.3 mg/kg after oral administration in rats; procedure, shortened: as §1
# [3] = test system: Rattus norvegicus; experiment: The maximum fall in systolic blood pressure was determined at a dose of 3.0 mg/kg after oral administration in rats; procedure, shortened: as §1
# [4] = test system: Rattus norvegicus; experiment: The maximum fall in systolic blood pressure was determined at a dose of 1 mg/kg after oral administration in rats; procedure, shortened: as §1
# [5] = test system: Rattus norvegicus; experiment: The maximum fall in systolic blood pressure was determined at a dose of 1.0 mg/kg after oral administration in rats; procedure, shortened: as §1
# [6] = test system: Rattus norvegicus; experiment: The maximum fall in systolic blood pressure was determined at a dose of 0.1 mg/kg after oral administration in rats; procedure, shortened: as §1
# [7] = test system: Rattus norvegicus; experiment: The maximum fall in systolic blood pressure was determined at a dose of 3 mg/kg after oral administration in rats; procedure, shortened: as §1
# [8] = test system: Rattus norvegicus; experiment: The maximum fall in systolic blood pressure was determined at a dose of 10.0 mg/kg after oral administration in rats; procedure, shortened: as §1
Compound,Max fall in blood pressure [2],Max fall in blood pressure [5],Max fall in blood pressure [7],other results
CC1(C)Oc2ncccc2[C@@H](N2CCCC2=O)[C@@H]1O,–,–,–,Max fall in blood pressure [1]: 5%
CC(=O)NC1c2cc(C)ccc2OC(C)(C)[C@H]1O (some centres not stated),9%,–,–,Max fall in blood pressure [3]: 20%
CC1(C)Oc2cnccc2[C@@H](N2CCCC2=O)[C@@H]1O,–,–,–,Max fall in blood pressure [4]: 7%; Max fall in blood pressure [1]: 41%
CC(=O)N[C@@H]1c2cnccc2OC(C)(C)[C@H]1O,14%,43%,–,–
CCc1ccc2c(c1)C(N1CCCC1=O)[C@H](O)C(C)(C)O2 (some centres not stated),11%,54%,–,–
CC(C)c1ccc2c(c1)C(N1CCCC1=O)[C@H](O)C(C)(C)O2 (some centres not stated),17%,36%,–,Max fall in blood pressure [3]: 60%
CC(C)(C)c1ccc2c(c1)C(N1CCCC1=O)[C@H](O)C(C)(C)O2 (some centres not stated),9%,39%,–,Max fall in blood pressure [3]: 49%
CC1(C)Oc2ccncc2[C@@H](N2CCCCC2=O)[C@@H]1O,55%,56%,–,Max fall in blood pressure [6]: 24%
CC1(C)C=C(N2CCCCC2=O)c2cnccc2O1,–,–,37%,Max fall in blood pressure [4]: 14%
CC1(C)Oc2ccc(C(F)(F)F)cc2C(N2CCCC2=O)[C@@H]1O (some centres not stated),26%,–,–,Max fall in blood pressure [6]: 17%
CC1(C)Oc2ccncc2[C@@H](N2CCCC2=O)[C@@H]1O,–,–,41%,Max fall in blood pressure [4]: 39%
CC1(C)Oc2ccc(-c3ccccc3)cc2C(N2CCCC2=O)[C@@H]1O (some centres not stated),–,–,14%,Max fall in blood pressure [8]: 20%
Cc1ccc2c(c1)C(N1CCCC1=O)[C@H](O)C(C)(C)O2 (some centres not stated),–,–,12%,Max fall in blood pressure [1]: 49%
CC1(C)Oc2ccc(C3CCCC3)cc2C(N2CCCC2=O)[C@@H]1O (some centres not stated),–,24%,–,Max fall in blood pressure [8]: 66%
CC1(C)Oc2cccnc2[C@@H](N2CCCC2=O)[C@@H]1O,–,–,–,Max fall in blood pressure [1]: 15%
Cc1ccc2c(c1)C(N1CCCCC1=O)[C@H](O)C(C)(C)O2 (some centres not stated),16%,33%,56%,–
CCCc1ccc2c(c1)C(N1CCCC1=O)[C@H](O)C(C)(C)O2 (some centres not stated),–,–,42%,Max fall in blood pressure [4]: 17%
CC1(C)Oc2cc[n+]([O-])cc2[C@@H](N2CCCCC2=O)[C@@H]1O,39%,68%,–,–
CC1(C)Oc2ccccc2C(N2CCCC2=O)[C@@H]1O (some centres not stated),–,–,–,Max fall in blood pressure [1]: 49%
CC1(C)Oc2ccc(C#N)cc2C(N2CCCC2=O)C1O (configuration not stated) [CROMAKALIM],39%,47%,–,Max fall in blood pressure [6]: 13%
